Experimental data of several laboratories.
Protocols differ between the studies behind these lines.
G protein-coupled receptor 88: G protein-coupled receptor 88 (Homo sapiens, UniProt Q9GZN0)
CDK13: Cyclin-dependent kinase 13 (CDK13, Homo sapiens, UniProt Q14004)
Cnr2: Cannabinoid receptor 2 (Cnr2, Mus musculus, UniProt P47936)
PRKAA1: 5'-AMP-activated protein kinase catalytic subunit alpha-1 (PRKAA1, Homo sapiens, UniProt Q13131)

CCCCOc1ccc([C@@H](CO)C(=O)N[C@H](C)c2ccccc2)cc1
Emax (G protein-coupled receptor 88; cAMP, agonist, TR-FRET; CHO): 100%

Cc1nn(C)cc1-c1nc2c(N3CCN(Cc4ccc(Cl)cc4)CC3)c(Cl)cnc2[nH]1
remaining binding (CDK13; binding, competition with immobilised ligand; 1 µM): 77%

CC[C@H](NC(=O)OCc1ccccc1)C(=O)N[C@H](C(=O)N[C@@H](CC(C)C)C(=O)N(C)N(C#N)CCC(N)=O)C(C)(C)C
kon (Procathepsin L (CTSL, Homo sapiens, UniProt P07711); enzyme activity, inhibitor): 17300 M⁻¹ s⁻¹

CCC[C@H](C)COc1ccc([C@@H](CO)C(=O)N[C@H](C)c2ccccc2)cc1
Emax (G protein-coupled receptor 88; cAMP, agonist, TR-FRET; CHO): 97%

CCOC(=O)C(CC)(CCCSCCOCCOCCOCCNC(=O)OC(C)(C)C)NC(=O)c1ccc(C2CC2)c(Cc2ccc(F)cc2)n1 (centres unmarked)
Emax (Cnr2; cAMP, agonist): 87%

Cn1cc(-c2cc(F)cc(N3CCn4c(cc5c4CCCC5)C3=O)c2CO)cc(Nc2ccc(N3CCN(C4COC4)CC3)cn2)c1=O
inhibition (PRKAA1; enzyme activity, inhibitor; 0.1 µM): 0%

CCOC(=O)C(CC)(CCCSCCOCCOCCNc1ccc([N+](=O)[O-])c2nonc12)NC(=O)c1ccc(C2CC2)c(Cc2ccc(F)cc2)n1 (racemic)
Emax (Cnr2; cAMP, agonist): 123%

CC[C@@H](C)COc1ccc([C@@H](CO)C(=O)N[C@H](C)c2ccccc2)cc1
Emax (G protein-coupled receptor 88; cAMP, agonist, TR-FRET): 96%

COc1ncccc1-c1cnn2ccc(N3CCN(C(=O)OC(C)C)CC3)nc12
remaining binding (CDK13; binding, competition with immobilised ligand; 1 µM): 95%

C#Cc1n[nH]c2c(-c3cn([C@@H](C)c4ccccn4)c(=O)[nH]c3=O)cc(F)cc12
inhibition (Ephrin type-B receptor 1 (EPHB1, Homo sapiens, UniProt P54762); enzyme activity, inhibitor; 0.1 µM): 1.8%

Cn1cc(-c2cccc(N3CCc4c(sc5c4CC(C)(C)C5)C3=O)c2CO)cc(Nc2ccncn2)c1=O
inhibition (Sphingosine kinase 2 (SPHK2, Homo sapiens, UniProt Q9NRA0); enzyme activity, inhibitor; 1 µM): -1%

Cc1nc2c(=O)n(C)c(=O)nc-2n(C)n1
ΔTm (Protein disulfide-isomerase (P4HB, Homo sapiens, UniProt P07237); thermal stability, DSF; 1 µM): -1.43 °C

CCCC#Cc1ccc([C@@H](CO)C(=O)N[C@H](C)c2ccccc2)cc1
Emax (G protein-coupled receptor 88; cAMP, agonist, TR-FRET): 92%

Nc1ncc(-c2nc(N3CCOCC3)nc(N3CCOCC3)n2)c(C(F)F)n1
remaining binding (PRKAA1; cell-free assay, competition with immobilised ligand; 10 µM): 91%
